Experimental data pooled from the literature.
Each line is one published result; the experiments were not run side by side.
Target: TGF-beta receptor type-2 (TGFBR2, Homo sapiens, UniProt P37173)

SMILES	test	conditions	quantity	value
N#CC1(c2ccccn2)CCN(Cc2cc(C(=O)O)c(=O)n3ccccc23)CC1	cell-free assay, competition with immobilised ligand	1 µM	remaining binding	93%
Cc1nn(C)cc1-c1nc2c(N3CCN(Cc4ccc(Cl)cc4)CC3)c(Cl)cnc2[nH]1	binding, competition with immobilised ligand	1 µM	remaining binding	100%
COc1cc(Nc2ncc(F)c(Nc3ccc4c(n3)NC(=O)C(C)(C)O4)n2)cc(OC)c1OC	binding	10 µM	inhibition	75%
Nc1ncc(-c2nc(N3CCOCC3)nc(N3CCOCC3)n2)c(C(F)F)n1	cell-free assay, competition with immobilised ligand	10 µM	remaining binding	69%
CC(C)(C)c1cc(C=C(C#N)C#N)cc(Br)c1O	enzyme activity, inhibitor	0.5 µM	remaining activity	93.8%
Cn1cncc1[C@](O)(COc1ccc(C#N)cc1-c1ccc(OC(F)(F)F)cc1)c1ccc(C#N)cc1	cell-free assay, competition with immobilised ligand	1 µM	remaining binding	100%
COc1ncccc1-c1cnn2ccc(N3CCN(C(=O)OC(C)C)CC3)nc12	binding, competition with immobilised ligand	1 µM	remaining binding	100%
O=c1[nH]c2ccccc2n1C1CCN(Cc2ccc(-c3[nH]c4cc5ncnc5cc4nc3-c3ccccc3)cc2)CC1	cell-free assay	0.5 µM	remaining signal	95.5%
